The structures appear in SMILES notation. Bounds are passed on as bounds.

Data set [1] can be described thus: Therapeutic index, ratio of CC50 for human HeLaP4 cells to EC50 for HIV1 […]. It is filed as cell-based. Conditions: read-out: Ratio CC50/EC50.
Data set [2] has as its system Human immunodeficiency virus 1. The data set is described as follows: Antiviral activity against HIV1 […] in human HeLaP4 cells assessed as beta-galactosidase activity after 72 hrs. It is filed as functional, organism-based. To be noted: Human immunodeficiency virus 1, HeLaP4, 72 h. The method, boiled down: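 Virus (HIV-1 pNL4-3) made by transfecting P4 cells with the genomic clone. Infected CEM4fx cells in triplicate grown with increasing drug concentrations for 3 days. Supernatants collected at 72 h were used to infect HeLa-CD4-β-gal (P4) reporter cells for 24 h. Cells were lysed (50 mM 2-mercaptoethanol, 10 mM MgSO4, 25 mM EDTA, 0.125% NP40), incubated with CPRG, and read at 570 nm. Replicates averaged.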

The nature of data set [3]: Cytotoxicity gainst human HeLaP4 cells after 3 days by MTT assay. In kind it is cell-based.
Data set [4] deals with Human immunodeficiency virus type 1 integrase (Human immunodeficiency virus 1, UniProt Q7ZJM1). The data set is described as follows: Inhibition of HIV1 integrase after 1 hr by ELISA. The method, boiled down:
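ELISA with annealed oligos (7 nM): a 3′-biotin strand and a 5′-digoxigenin complementary strand. Integrase was diluted in 750 mM NaCl, 10 mM Tris pH 7.6, 10% glycerol, 1 mM β-mercaptoethanol, 0.1 mg/mL BSA. Reaction in 10 mM MgCl₂, 5 mM DTT, 20 mM HEPES pH 7.5, 5% PEG, 15% DMSO, 1 h at 37 °C. Detection by immunosorbent assay on avidin-coated plates.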

A short description of data set [5]: Therapeutic index, ratio of CC50 for human MT4 cells to EC50 for HIV1 3B. It is filed as cell-based. Conditions: read-out: Ratio CC50/EC50. The procedure, abridged: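 MT-4 cells were infected with 100–300 CCID₅₀ of HIV-1 IIIB, with the CCID₅₀ titrated on MT-4 cells. Drugs were added as fivefold serial dilutions. Protection from virus-induced cytopathic effect was read by MTT reduction to formazan, giving EC₅₀, and CC₅₀ was determined in parallel.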

The next data set concerns MT4. The experiment in a line: Cytotoxicity gainst human MT4 cells after 3 days by MTT assay. Conditions: MT4, 72 h. It is filed as cell-based. The method, boiled down:
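MT-4 cells in the MT-4/MTT format. CC50 determined in parallel with the antiviral EC50 using the MTT formazan read-out.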

For data set [6], the system named is Human immunodeficiency virus 1. The data set is described as follows: Antiviral activity against HIV1 3B infected in human MT4 cells assessed as inhibition of virus-induced cytopathic effect by MTT assay. To be noted: Human immunodeficiency virus 1, 3B. In kind it is functional. The method, boiled down: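 HIV-1 IIIB stock titred on MT-4 cells to find CCID50. MT-4 cells infected with 100–300 CCID50 in the presence of fivefold serial drug dilutions. Protection from virus-induced cytopathic effect read by MTT reduction to formazan, measured spectrophotometrically. EC50 taken as the concentration giving 50% protection.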

Sequence of Human immunodeficiency virus type 1 integrase (Q7ZJM1 whole entry): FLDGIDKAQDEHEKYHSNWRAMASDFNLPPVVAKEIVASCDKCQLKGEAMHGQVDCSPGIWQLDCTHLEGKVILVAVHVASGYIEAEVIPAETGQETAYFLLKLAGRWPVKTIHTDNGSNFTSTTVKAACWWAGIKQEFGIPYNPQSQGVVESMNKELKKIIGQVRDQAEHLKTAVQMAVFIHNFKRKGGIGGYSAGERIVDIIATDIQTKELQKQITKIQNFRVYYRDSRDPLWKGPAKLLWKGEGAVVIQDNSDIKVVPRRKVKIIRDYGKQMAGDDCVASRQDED

For `Oc1ccc(-c2ccc3cc(O)c(O)cc3c2)cc1O`, in data set [1], the selectivity ratio worked out at 5. Further, the EC50 in data set [2] was found to be 9.9 µM. The compound also had a CC50 at 72 h in data set [3] of 51 µM.
`Oc1ccc(-c2ccc3c(O)c(O)ccc3c2)cc1` came in with a half-inhibitory concentration (IC50) in data set [4] of 8.1 µM. In other words, the single-digit micromolar range.
In data set [4], `Oc1ccc2cc(-c3ccccc3C(F)(F)F)ccc2c1O` returned an IC50 of 6 µM. This IC50 and that of the compound before are within 1.5-fold of each other.
In data set [4], `Oc1ccc2cc(-c3cccc(C(F)(F)F)c3)ccc2c1O` gave an IC50 of 10 µM.
Still for that read-out and setting: then `Oc1ccc2cc(-c3ccc(C(F)(F)F)cc3)ccc2c1O`, with 10 µM; and `Oc1ccc2cc(-c3ccccc3F)ccc2c1O`, with 7.3 µM.
On to `O=C1C(=O)c2cc(-c3cc(O)c(O)c(O)c3)ccc2C(Oc2c(O)cc(-c3ccc4cc(O)c(O)c(O)c4c3)cc2O)=C1O`, for which the results for the selectivity ratio in data set [1] and in data set [5] were 74 and 19, respectively. For the same compound, the EC50 in data set [2] turned out to be 1.15 µM. In addition, in data set [4], the IC50 is 0.85 µM. Also, it took 85 µM to reach half-maximal cytotoxicity in data set [3] (CC50 at 72 h).
Take `Oc1ccc2cc(-c3cccc(F)c3)ccc2c1O`: the IC50 in data set [4] was 9.6 µM. In other words, the single-digit micromolar range.
On the same count and under the same terms, then `Oc1ccc2cc(-c3ccc(F)cc3)ccc2c1O`, with 8 µM.
Regarding `Oc1ccc(-c2ccc3c(O)c(O)ccc3c2)cc1O`, in data set [2], the 50% effective concentration (EC50) was 40 µM. The same compound registered an IC50 in data set [4] of 2.2 µM. The CC50 at 72 h in data set [3] was > 100 µM.
In data set [4], `Oc1ccc2cc(-c3ccccc3)ccc2c1O` showed a half-inhibitory concentration (IC50) of 6 µM.
Same read-out and setting: the result for `Oc1ccccc1-c1ccc2c(O)c(O)ccc2c1` reads 10 µM; that for `Oc1cccc(-c2ccc3c(O)c(O)ccc3c2)c1`, 4.8 µM.
As to `Oc1cccc(-c2ccc3c(O)c(O)ccc3c2)c1O`, the EC50 in data set [2] was > 100 µM. This compound also displayed an IC50 in data set [4] of 1 µM. Moreover, the CC50 at 72 h in data set [3] is > 100 µM.
With `Oc1cc(-c2ccc3cc(O)c(O)c(O)c3c2)cc(O)c1O`, in the data set with MT4, the CC50 was > 1 µM. In data set [6], the EC50 turned out to be 1 µM. Besides, the concentration for half-maximal inhibition (IC50) in data set [4] amounted to 0.5 µM.

A word on the EC50: it is the concentration that produces a half-maximal response. One may read the CC50 as the concentration that lowers cell viability or growth by half. One may read the IC50 as the concentration needed to halve the response being measured. Higher therefore signals a need for much substance.

These data come from ChEMBL document CHEMBL1177673, “New 2-arylnaphthalenediols and triol inhibitors of HIV-1 integrase--discovery of a new polyhydroxylated antiviral agent” (Bioorg Med Chem, 2010).
